Source: ChEMBL document CHEMBL3124798, “Convenient one-pot synthesis, anti-mycobacterial and anticancer activities of novel benzoxepinoisoxazolones and pyrazolones” (Eur J Med Chem, 2014)
In brackets after ≈: the same amount, converted by molar mass. Activity calls are given as the source filed them. No cut-off for these calls is given here.

Key:
[1] = system: HEK293; test: Cytotoxicity against HEK293 cells after 48 hrs by MTT assay; format: cell-based, Homo sapiens
Summary of the method: (§1)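 Cells taken from T75 flasks/90 mm dishes when sub-confluent, trypsinized and seeded at 5000–10000 cells/well according to doubling time. Test compounds added after 18 h at four concentrations, in triplicate wells. Incubation 48 h, then MTT (5 mg/mL) for 60 min at 37 °C and the bound dye solubilized. Percent growth taken against control wells. IC50 read from dose-response curves; three independent experiments, mean ± SD.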

[2] = system: HeLa; test: Cytotoxicity against human HeLa cells after 48 hrs by MTT assay; format: functional, cell-based; summary of the method: as §1
[3] = system: DU-145; test: Cytotoxicity against human DU145 cells after 48 hrs by MTT assay; format: functional, cell-based; summary of the method: as §1
[4] = system: A549; test: Cytotoxicity against human A549 cells after 48 hrs by MTT assay; format: functional, cell-based; summary of the method: as §1
[5] = system: Mycolicibacterium smegmatis; test: Antimycobacterial activity against Mycobacterium smegmatis MC2 155 ATCC 14468 after 32 hrs by broth microdilution method; format: functional
Summary of the method: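 M. smegmatis MC² 155 grown overnight to mid-log in Middlebrook 7H9 (0.2% glycerol, 0.1% Tween-80, 10% ADS) at 37 °C, subcultured to OD600 ≈0.3, then diluted 1:1000 into 96-well plates. Final compound levels were […]. Incubated 32 h at 37 °C, turbidity read at OD600, triplicates. GI50 was derived from % growth inhibition. INH/rifampicin positive controls, DMSO and medium-only controls.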

[6] = system: HeLa; test: Induction of apoptosis in human HeLa cells assessed as activation of caspase-3 using Ac-DEVD-AMC as substrate at 10 to 25 uM after 48 hrs by fluorescence assay relative to control; format: functional
Summary of the method: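 HeLa cells treated 48 h with compound or DMSO, then lysed in 50 mM HEPES, 5 mM CHAPS, 5 mM DTT, pH 7.5. Lysate incubated with Ac-DEVD-AMC in 20 mM HEPES pH 7.5, 0.1% CHAPS, 2 mM EDTA, 5 mM DTT for 2 h at 37 °C. AMC read at ex/em 380/460 nm and normalized to Bradford protein. Activity expressed as treated relative to mock-treated. Doxorubicin used as positive control.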

[7] = system: HeLa; test: Ratio of IC50 for HEK293 cells to IC50 for human HeLa cells
[8] = system: HeLa; test: Induction of apoptosis in human HeLa cells assessed as activation of caspase-9 using Ac-DEVD-AMC as substrate at 10 to 25 uM after 48 hrs by fluorescence assay relative to control; format: functional
[9] = Homo sapiens, DU-145, 48 h, read-out: IC50
[10] = Homo sapiens, HeLa, 48 h, read-out: IC50
[11] = Homo sapiens, HEK293, 48 h, read-out: IC50
[12] = Homo sapiens, A549, 48 h, read-out: IC50

Compound	IC50 ([1]; hek293)	IC50 ([2]; hela)	IC50 ([3]; du-145)	IC50 ([4]; a549)	GI50 ([5]; MC2 155 ATCC 14468, 32 h)	IC50 [3, 9]	IC50 [2, 10]	IC50 [1, 11]	IC50 [4, 12]	GI50 [5]	fold change (FC) [6]	Ratio IC50 [7]	fold change (FC) [8]
O=C1C2=Cc3ccccc3OCC2=NN1c1ccccc1	Not Active	Not Active	Not Active	Not Active	23.2 µg/mL (≈ 83.9 µM)	–	–	–	–	–	–	–	–
O=C1C2=Cc3cc(Br)ccc3OCC2=NN1c1ccccc1	Not Active	Not Active	–	Not Active	11.9 µg/mL (≈ 33.5 µM)	123 µM	–	–	–	–	–	–	–
O=C1ON=C2COc3ccccc3C=C12	Not Active	–	–	Not Active	21.4 µg/mL (≈ 106 µM)	84.8 µM	85 µM	–	–	–	–	–	–
COc1cccc2c1C(=O)c1c(O)c3c(c(O)c1C2=O)C[C@@](O)(C(=O)CO)C[C@@H]3O[C@H]1C[C@H](N)[C@H](O)[C@H](C)O1 [DOXORUBICIN]	–	–	–	–	–	8.19 µM	6.94 µM	7.41 µM	7.47 µM	–	–	–	–
O=C1C2=Cc3ccccc3OCC2=NN1c1ccc(F)cc1	Not Active	Not Active	Not Active	Not Active	38.7 µg/mL (≈ 132 µM)	–	–	–	–	–	–	–	–
O=C1C2=Cc3ccccc3OCC2=NN1c1ccc(Br)cc1	Not Active	Not Active	–	Not Active	–	117 µM	–	–	–	inactive	–	–	–
O=C1C2=Cc3ccccc3OCC2=NN1c1ccc(Cl)cc1	Not Active	Not Active	–	–	–	89.4 µM	–	–	215 µM	inactive	–	–	–
Cc1ccc(N2N=C3COc4ccccc4C=C3C2=O)cc1C	Not Active	Not Active	Not Active	–	19.4 µg/mL (≈ 63.6 µM)	–	–	–	84.3 µM	–	–	–	–
CO[C@H]1/C=C/O[C@@]2(C)Oc3c(C)c(O)c4c(O)c(c(/C=N/N5CCN(C)CC5)c(O)c4c3C2=O)NC(=O)/C(C)=C\C=C\[C@H](C)[C@H](O)[C@@H](C)[C@@H](O)[C@@H](C)[C@H](OC(C)=O)[C@@H]1C [RIFAMPIN]	–	–	–	–	1.04 µg/mL (≈ 1.26 µM)	–	–	–	–	–	–	–	–
O=C1C2=Cc3ccccc3OCC2=NN1c1cccc(Cl)c1	Not Active	Not Active	Not Active	–	–	–	–	–	244 µM	inactive	–	–	–
Cc1ccccc1N1N=C2COc3ccccc3C=C2C1=O	–	–	–	Not Active	–	63.9 µM	109 µM	154 µM	–	inactive	–	–	–
Cc1cccc(N2N=C3COc4ccccc4C=C3C2=O)c1	Not Active	Not Active	Not Active	Not Active	–	–	–	–	–	inactive	–	–	–
Cc1ccc(N2N=C3COc4ccc(-c5ccccc5)cc4C=C3C2=O)cc1	–	–	–	Not Active	34 µg/mL (≈ 92.8 µM)	78.2 µM	185 µM	149 µM	–	–	–	–	–
COc1ccc2c(c1)C=C1C(=O)ON=C1CO2	–	–	–	–	–	33.6 µM	10.1 µM	47.7 µM	46.5 µM	inactive	<=40	4	20
O=C1C2=Cc3cc(-c4ccccc4)ccc3OCC2=NN1c1ccccc1	Not Active	Not Active	Not Active	–	–	–	–	–	117 µM	inactive	–	–	–
COc1ccc2c(c1)C=C1C(=O)N(c3ccccc3)N=C1CO2	Not Active	–	Not Active	Not Active	15.7 µg/mL (≈ 51.1 µM)	–	167 µM	–	–	–	–	–	–
O=C1C2=Cc3ccccc3OCC2=NN1c1cccc(F)c1	Not Active	–	–	–	–	97 µM	190 µM	–	179 µM	inactive	–	–	–
COc1ccc(N2N=C3COc4ccccc4C=C3C2=O)cc1	Not Active	–	–	–	–	67.5 µM	166 µM	–	133 µM	inactive	–	–	–
O=C1ON=C2COc3ccc(Br)cc3C=C12	–	–	–	–	28.5 µg/mL (≈ 102 µM)	28.8 µM	10.1 µM	48.2 µM	49.1 µM	–	<=40	4	20
COc1ccc2c(c1)C=C1C(=O)N(c3ccc(C)cc3)N=C1CO2	–	–	–	–	–	117 µM	129 µM	138 µM	199 µM	inactive	–	–	–
NNC(=O)c1ccncc1 [ISONIAZID]	–	–	–	–	7.94 µg/mL (≈ 57.9 µM)	–	–	–	–	–	–	–	–
COc1ccc2c(c1)C=C1C(=O)N(c3ccc(Br)cc3)N=C1CO2	–	–	Not Active	–	–	–	180 µM	161 µM	33.3 µM	inactive	–	–	–
O=C1ON=C2COc3ccc(-c4ccccc4)cc3C=C12	–	–	–	–	9.1 µg/mL (≈ 32.8 µM)	28.9 µM	9.03 µM	39.2 µM	29.7 µM	–	<=40	4	20
Cc1ccc(N2N=C3COc4ccc(Br)cc4C=C3C2=O)cc1	Not Active	Not Active	Not Active	–	42.4 µg/mL (≈ 115 µM)	–	–	–	163 µM	–	–	–	–
O=C1C2=Cc3cc(-c4ccccc4)ccc3OCC2=NN1c1ccc(Br)cc1	Not Active	Not Active	–	–	–	140 µM	–	–	118 µM	inactive	–	–	–
O=C1C2=Cc3cc(Br)ccc3OCC2=NN1c1ccc(Br)cc1	Not Active	Not Active	Not Active	Not Active	–	–	–	–	–	inactive	–	–	–
Cc1ccc(N2N=C3COc4ccccc4C=C3C2=O)cc1	Not Active	Not Active	–	Not Active	49.3 µg/mL (≈ 170 µM)	152 µM	–	–	–	–	–	–	–
